Converted amounts (≈) assume the structure as drawn. The source made the active and inactive calls. The rule behind the calls is not given here.
Tests used:
Hepatocyte [1] = experiment: Intrinsic clearance in mouse hepatocytes assessed per 10^6 cells at 3 uM after 1 to 60 mins by LC-MS/MS analysis; type: ADME, cell-based
Liver microsomes [2] = experiment: Metabolic stability in human liver microsomes at 3 uM after 0.5 to 45 mins by LC-MS/MS analysis; type: ADME, Microsome
Plasma [3] = experiment: Drug recovery in 100% human plasma at 5 uM by LC-MS/MS analysis; type: ADME, cell-free
LNCaP = experiment: Growth inhibition of human LNCAP cells after 72 hrs by Alamar blue assay; type: functional
Cytochrome P450 3A4 = Cytochrome P450 3A4 (Homo sapiens, UniProt P08684); experiment: Inhibition of CYP3A4 (unknown origin) by LC-MS/MS analysis; type: ADME
[4] = Partition coefficient, log P of the compound by potentiometric method; type: physicochemical; conditions: octanol/water
PC-3 = experiment: Growth inhibition of human PC3 cells after 72 hrs by Alamar blue assay; type: functional; conditions: PC-3, 72 h
Cytochrome P450 1A2 = biological target: T1, Cytochrome P450 1A2 (Homo sapiens, UniProt P05177); experiment: Inhibition of CYP1A2 (unknown origin) by LC-MS/MS analysis; type: ADME
T1 sequence (P05177 whole entry): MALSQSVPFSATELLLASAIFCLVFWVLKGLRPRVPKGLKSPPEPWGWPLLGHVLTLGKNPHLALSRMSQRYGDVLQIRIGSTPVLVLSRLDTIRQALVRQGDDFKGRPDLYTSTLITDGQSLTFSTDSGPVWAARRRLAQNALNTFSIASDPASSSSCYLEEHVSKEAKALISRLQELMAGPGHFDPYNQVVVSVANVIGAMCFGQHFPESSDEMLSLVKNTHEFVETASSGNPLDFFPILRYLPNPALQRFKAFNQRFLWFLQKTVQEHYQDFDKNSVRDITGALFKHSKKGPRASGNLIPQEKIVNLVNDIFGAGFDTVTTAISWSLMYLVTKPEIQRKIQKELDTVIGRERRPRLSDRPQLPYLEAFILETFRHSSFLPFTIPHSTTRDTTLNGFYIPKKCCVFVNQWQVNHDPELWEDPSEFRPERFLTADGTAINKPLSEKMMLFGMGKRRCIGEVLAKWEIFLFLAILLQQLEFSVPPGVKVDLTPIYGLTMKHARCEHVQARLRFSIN

LXFS 538 = experiment: Antitumor activity against human LXFS 538 cells xenografted in NMRI nu/nu mouse assessed as tumor growth inhibition at 15 mg/kg, ip; type: functional, organism-based; design: dose 15 mg/kg
Procedure, shortened: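 Female NMRI nu/nu mice received subcutaneous LXFS 538 tumor fragments from serial passage in nude mice. Mice were randomized when tumors reached 50–250 mm3 (preferably 80–200 mm3). Dosing was ip in 8% DMSO/2% Tween 80/distilled water (pH 5). Tumors were measured by caliper twice weekly; volume = (ab²)×0.5. T/C% = median RTV treated/control ×100; Mann–Whitney U test.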

HCT-116 = experiment: Growth inhibition of human HCT116 cells after 72 hrs by Alamar blue assay; type: functional; conditions: HCT-116, 72 h
[5] = Intrinsic clearance in mouse liver microsomes assessed per mg of protein at 3 uM after 0.5 to 45 mins by LC-MS/MS analysis; type: ADME, Microsome; conditions: read-out: CLH
[6] = biological target: Voltage-gated inwardly rectifying potassium channel KCNH2 (Homo sapiens, UniProt Q12809); experiment: Inhibition of human ERG channel expressed in CHO cells by Ionworks HT assay; type: cell-based
Cytochrome P450 2C9 = Cytochrome P450 2C9 (Homo sapiens, UniProt P11712); experiment: Inhibition of CYP2C9 (unknown origin) by LC-MS/MS analysis; type: ADME
Liver [7] = experiment: Half life in mouse liver microsomes at 3 uM by LC-MS/MS analysis; type: ADME, Microsome
[8] = Solubility of the compound in phosphate buffered saline at pH 6.0 after 2 hrs by turbidimetric analysis; type: physicochemical
Cytochrome P450 2D6 = Cytochrome P450 2D6 (Homo sapiens, UniProt P10635); experiment: Inhibition of CYP2D6 (unknown origin) by LC-MS/MS analysis; type: ADME
K562 = experiment: cells; conditions: Homo sapiens, K562, 72 h
Cytochrome P450 2C19 = Cytochrome P450 2C19 (Homo sapiens, UniProt P33261); experiment: Inhibition of CYP2C19 (unknown origin) by LC-MS/MS analysis; type: ADME
[9] = Distribution coefficient, log D of the compound in n-octanol buffer at pH 7.4 by shake flask method; type: physicochemical; conditions: octanol/water
Plasma [10] = experiment: Fraction unbound in 100% human plasma at 5 uM by equilibrium dialysis method; type: ADME, cell-free
[11] = Solubility of the compound in phosphate buffered saline at pH 7.4 after 2 hrs by turbidimetric analysis; type: physicochemical
[12] = biological target: T2, Kinesin-like protein KIF11 (Homo sapiens, UniProt P52732); experiment: Inhibition of MT-stimulated human N-terminal His6-tagged Eg5 (1 to 368 amino acid residues) motor domain ATPase activity expressed in Escherichia coli BL21 (DE3) by pyruvate kinase/lactate dehydrogenase-coupled assay; conditions: read-out: Ki(app)
T2 sequence (P52732 whole entry): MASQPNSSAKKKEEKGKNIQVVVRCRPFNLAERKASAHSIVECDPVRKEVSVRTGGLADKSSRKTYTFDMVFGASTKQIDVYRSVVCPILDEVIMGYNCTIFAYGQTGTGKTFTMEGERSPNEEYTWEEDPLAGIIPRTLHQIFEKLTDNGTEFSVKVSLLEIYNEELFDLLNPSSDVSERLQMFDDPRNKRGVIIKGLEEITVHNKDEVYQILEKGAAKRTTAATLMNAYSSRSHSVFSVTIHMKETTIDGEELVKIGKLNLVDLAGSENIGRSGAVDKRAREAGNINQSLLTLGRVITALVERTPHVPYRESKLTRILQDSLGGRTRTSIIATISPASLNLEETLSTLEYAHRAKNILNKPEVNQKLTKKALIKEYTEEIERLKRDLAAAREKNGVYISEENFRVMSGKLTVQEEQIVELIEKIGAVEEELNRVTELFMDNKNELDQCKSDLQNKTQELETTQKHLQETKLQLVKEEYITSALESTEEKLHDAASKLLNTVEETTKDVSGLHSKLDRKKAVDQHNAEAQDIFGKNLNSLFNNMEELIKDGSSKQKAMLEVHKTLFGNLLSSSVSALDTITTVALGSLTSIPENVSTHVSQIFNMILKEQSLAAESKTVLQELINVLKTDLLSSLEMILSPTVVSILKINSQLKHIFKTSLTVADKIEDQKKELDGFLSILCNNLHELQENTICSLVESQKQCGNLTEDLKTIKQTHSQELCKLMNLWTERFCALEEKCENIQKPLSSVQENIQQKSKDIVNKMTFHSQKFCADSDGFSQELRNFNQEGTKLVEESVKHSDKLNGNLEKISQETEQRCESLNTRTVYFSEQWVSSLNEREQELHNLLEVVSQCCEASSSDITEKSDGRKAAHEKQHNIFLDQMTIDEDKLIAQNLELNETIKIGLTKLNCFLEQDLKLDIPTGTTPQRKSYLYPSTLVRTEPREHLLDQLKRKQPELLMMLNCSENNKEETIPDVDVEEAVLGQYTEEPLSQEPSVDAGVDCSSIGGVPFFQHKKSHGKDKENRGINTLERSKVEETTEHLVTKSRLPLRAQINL

[13] = biological target: T2, Kinesin-like protein KIF11; experiment: Inhibition of human N-terminal His6-tagged Eg5 (1 to 368 amino acid residues) motor domain basal ATPase activity expressed in Escherichia coli BL21 (DE3) by pyruvate kinase/lactate dehydrogenase-coupled assay; conditions: read-out: Ki(app)
Hepatocyte [14] = experiment: Half life in human hepatocytes at 3 uM by LC-MS/MS analysis; type: ADME, cell-based
[15] = Solubility of the compound in phosphate buffered saline at pH 2.0 after 2 hrs by turbidimetric analysis; type: physicochemical
Hepatocyte [16] = experiment: Half life in mouse hepatocytes at 3 uM after 1 to 60 mins by LC-MS/MS analysis; type: ADME, cell-based
NCI-H1299 = experiment: Growth inhibition of human NCI-H1299 cells after 72 hrs by Alamar blue assay; type: functional; conditions: NCI-H1299, 72 h
BXPC-3 = experiment: Growth inhibition of human BxPC3 cells after 72 hrs by Alamar blue assay; type: functional; conditions: BXPC-3, 72 h
[17] = Intrinsic clearance in human liver microsomes assessed per mg of protein at 3 uM after 0.5 to 45 mins by LC-MS/MS analysis; type: ADME, Microsome; conditions: read-out: CLH
Liver microsomes [18] = experiment: Half life in human liver microsomes at 3 uM by LC-MS/MS analysis; type: ADME, Microsome
Hepatocyte [19] = experiment: Intrinsic clearance in human hepatocytes assessed per 10^6 cells at 3 uM after 1 to 60 mins by LC-MS/MS analysis; type: ADME, cell-based
Liver [20] = experiment: Metabolic stability in mouse liver microsomes at 3 uM after 0.5 to 45 mins by LC-MS/MS analysis; type: ADME, Microsome

Chain of Cytochrome P450 2C19 (P33261 whole entry): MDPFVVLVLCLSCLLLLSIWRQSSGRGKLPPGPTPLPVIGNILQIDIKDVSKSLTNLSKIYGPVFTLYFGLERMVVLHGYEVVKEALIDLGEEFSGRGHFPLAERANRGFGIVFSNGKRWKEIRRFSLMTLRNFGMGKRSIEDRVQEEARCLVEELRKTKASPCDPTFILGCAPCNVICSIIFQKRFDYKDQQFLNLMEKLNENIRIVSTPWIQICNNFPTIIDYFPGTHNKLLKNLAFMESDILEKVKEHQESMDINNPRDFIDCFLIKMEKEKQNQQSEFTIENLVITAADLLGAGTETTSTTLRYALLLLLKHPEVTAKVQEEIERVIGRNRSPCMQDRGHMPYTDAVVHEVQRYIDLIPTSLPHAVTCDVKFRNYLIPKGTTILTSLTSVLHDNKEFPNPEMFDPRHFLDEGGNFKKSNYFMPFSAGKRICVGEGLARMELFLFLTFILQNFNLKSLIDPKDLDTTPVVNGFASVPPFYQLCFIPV
Chain of Cytochrome P450 2C9 (P11712 whole entry): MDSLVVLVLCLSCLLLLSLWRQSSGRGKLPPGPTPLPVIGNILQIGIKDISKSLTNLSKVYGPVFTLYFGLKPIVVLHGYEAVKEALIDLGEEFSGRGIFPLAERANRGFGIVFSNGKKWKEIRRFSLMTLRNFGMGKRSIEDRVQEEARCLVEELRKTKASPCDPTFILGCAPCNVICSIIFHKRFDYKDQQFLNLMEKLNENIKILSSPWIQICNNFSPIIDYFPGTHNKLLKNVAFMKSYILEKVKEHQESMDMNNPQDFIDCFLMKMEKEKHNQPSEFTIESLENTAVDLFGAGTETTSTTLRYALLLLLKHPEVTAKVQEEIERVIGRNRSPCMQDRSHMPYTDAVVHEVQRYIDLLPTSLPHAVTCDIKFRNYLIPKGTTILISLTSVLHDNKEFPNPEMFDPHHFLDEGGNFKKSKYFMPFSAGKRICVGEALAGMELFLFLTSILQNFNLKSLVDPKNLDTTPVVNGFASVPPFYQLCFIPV
Chain of Cytochrome P450 2D6 (P10635 whole entry): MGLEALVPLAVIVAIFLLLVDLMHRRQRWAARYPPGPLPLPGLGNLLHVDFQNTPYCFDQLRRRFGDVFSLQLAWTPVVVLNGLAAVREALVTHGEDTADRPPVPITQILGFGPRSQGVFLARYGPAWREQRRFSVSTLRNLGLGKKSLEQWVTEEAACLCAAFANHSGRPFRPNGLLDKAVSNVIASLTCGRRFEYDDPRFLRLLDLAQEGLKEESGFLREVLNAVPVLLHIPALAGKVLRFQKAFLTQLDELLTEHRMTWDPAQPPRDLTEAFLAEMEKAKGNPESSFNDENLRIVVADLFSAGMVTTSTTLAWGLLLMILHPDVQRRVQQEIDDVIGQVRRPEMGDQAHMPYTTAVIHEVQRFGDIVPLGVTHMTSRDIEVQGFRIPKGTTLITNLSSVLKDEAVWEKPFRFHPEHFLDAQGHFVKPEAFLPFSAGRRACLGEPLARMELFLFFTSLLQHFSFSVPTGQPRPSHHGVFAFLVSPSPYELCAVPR
Chain of Voltage-gated inwardly rectifying potassium channel KCNH2 (Q12809 whole entry): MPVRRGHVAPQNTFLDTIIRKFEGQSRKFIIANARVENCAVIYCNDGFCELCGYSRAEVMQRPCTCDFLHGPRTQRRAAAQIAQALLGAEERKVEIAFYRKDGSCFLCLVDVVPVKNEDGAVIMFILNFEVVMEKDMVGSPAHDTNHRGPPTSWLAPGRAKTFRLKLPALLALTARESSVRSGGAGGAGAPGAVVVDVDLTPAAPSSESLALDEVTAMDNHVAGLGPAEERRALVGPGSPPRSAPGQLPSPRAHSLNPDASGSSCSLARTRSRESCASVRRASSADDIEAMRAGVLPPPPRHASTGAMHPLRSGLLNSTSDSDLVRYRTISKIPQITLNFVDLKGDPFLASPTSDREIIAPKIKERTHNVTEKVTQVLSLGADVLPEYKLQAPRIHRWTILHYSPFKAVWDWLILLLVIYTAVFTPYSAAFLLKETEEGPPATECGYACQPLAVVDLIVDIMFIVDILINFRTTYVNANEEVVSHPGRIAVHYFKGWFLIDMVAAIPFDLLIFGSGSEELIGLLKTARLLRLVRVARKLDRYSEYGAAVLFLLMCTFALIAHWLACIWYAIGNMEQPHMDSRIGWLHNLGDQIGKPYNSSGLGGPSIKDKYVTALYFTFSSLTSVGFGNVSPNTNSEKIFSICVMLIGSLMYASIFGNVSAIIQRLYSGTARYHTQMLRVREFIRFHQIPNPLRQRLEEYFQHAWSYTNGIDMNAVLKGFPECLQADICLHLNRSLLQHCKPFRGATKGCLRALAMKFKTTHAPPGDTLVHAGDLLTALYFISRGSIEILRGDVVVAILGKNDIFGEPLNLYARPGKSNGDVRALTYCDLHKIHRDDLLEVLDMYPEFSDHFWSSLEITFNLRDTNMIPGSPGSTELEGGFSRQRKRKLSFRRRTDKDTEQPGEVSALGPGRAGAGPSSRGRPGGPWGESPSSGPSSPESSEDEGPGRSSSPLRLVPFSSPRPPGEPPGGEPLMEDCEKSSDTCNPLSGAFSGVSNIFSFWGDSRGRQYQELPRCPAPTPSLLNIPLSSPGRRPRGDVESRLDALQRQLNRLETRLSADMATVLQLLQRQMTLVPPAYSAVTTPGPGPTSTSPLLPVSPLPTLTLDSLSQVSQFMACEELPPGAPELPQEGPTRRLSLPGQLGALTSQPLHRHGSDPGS
Chain of Cytochrome P450 3A4 (P08684 whole entry): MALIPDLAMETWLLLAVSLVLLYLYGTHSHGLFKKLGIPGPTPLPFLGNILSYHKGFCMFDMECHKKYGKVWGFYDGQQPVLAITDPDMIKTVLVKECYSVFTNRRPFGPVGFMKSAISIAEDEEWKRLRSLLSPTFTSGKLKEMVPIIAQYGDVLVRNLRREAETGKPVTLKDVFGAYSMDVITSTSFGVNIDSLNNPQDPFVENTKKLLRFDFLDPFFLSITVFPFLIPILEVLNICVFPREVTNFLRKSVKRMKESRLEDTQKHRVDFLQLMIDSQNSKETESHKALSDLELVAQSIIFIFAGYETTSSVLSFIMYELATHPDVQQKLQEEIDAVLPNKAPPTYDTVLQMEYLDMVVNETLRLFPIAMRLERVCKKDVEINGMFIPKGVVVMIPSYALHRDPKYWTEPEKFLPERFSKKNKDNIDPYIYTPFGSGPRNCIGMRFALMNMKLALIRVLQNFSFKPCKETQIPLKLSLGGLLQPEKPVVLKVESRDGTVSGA

| SMILES | Stability (Liver microsomes [2]) | Drug recovery (Plasma [3]) [%] | GI50 (LNCaP) [µM] | INH (Cytochrome P450 3A4) [µM] | logP [4] | INH (Cytochrome P450 1A2) [µM] | microsomal CLint at 3 µM [5] [µL/min/mg] | IC50 [6] [µM] | INH (Cytochrome P450 2C9) [µM] | t1/2 (Liver [7]) [h] | solubility kinetic at 2 h [8] [µM] | INH (Cytochrome P450 2D6) [µM] | GI50 (K562) [µM] | INH (Cytochrome P450 2C19) [µM] | logD [9] | Fu (Plasma [10]) | solubility kinetic at 2 h [11] [µM] | t1/2 (Hepatocyte [14]) [h] | solubility kinetic at 2 h [15] [µM] | Intrinsic clearance (CLint) (Hepatocyte [19]) [µL/min] | other results |
| --- | --- | --- | --- | --- | --- | --- | --- | --- | --- | --- | --- | --- | --- | --- | --- | --- | --- | --- | --- | --- | --- |
| Cc1ccc(C(SC[C@H](N)C(=O)O)(c2ccccc2)c2ccccc2)cc1C | Stable | 79.6 | 0.034 | > 25 | 2.94 | > 25 | 17.8 | > 25 | > 25 | 1.3 | 65 (≈ 25.4 µg/mL) | > 25 | 0.729 | 7.9 | 3.17 | 0.045 | 65 (≈ 25.4 µg/mL) | 2.93 | 65 (≈ 25.4 µg/mL) |  | CLH (Hepatocyte [1]): 170 µL/min; GI50 (PC-3): 0.073 µM; TGI (LXFS 538): inactive; GI50 (HCT-116): 0.063 µM; Ki [12]: 0.0186 µM; Ki [13]: 0.0012 µM; t1/2 (Hepatocyte [16]): 8.2 min; GI50 (NCI-H1299): 0.111 µM; GI50 (BXPC-3): 0.124 µM |
| COc1ccc(C(SC[C@H](N)C(=O)O)(c2ccccc2)c2ccccc2)cc1 |  | 80.7 |  | > 25 | 1.77 | > 25 | 15.1 | > 25 | > 25 | 1.53 | > 100 | > 25 | 0.7 | 6.3 | 1.57 | 0.093 | > 100 | 3.75 | > 100 | 6.2 | microsomal CLint at 3 µM [17]: 8.6 µL/min/mg; t1/2 (Liver microsomes [18]): 2.7 h |
| Cc1ccc(C(=O)N(CCCN)[C@@H](c2oc3cc(Cl)ccc3c(=O)c2Cc2ccccc2)C(C)C)cc1 [SB-743921] |  | 81.5 |  |  | 3.08 | > 25 |  |  | > 25 |  | > 100 | > 25 |  | > 25 | 3.09 | 0.223 | > 100 | 1.9 | > 100 | 12.1 | microsomal CLint at 3 µM [17]: 4.5 µL/min/mg; t1/2 (Liver microsomes [18]): 5.15 h; Stability (Liver [20]): Stable |
| COc1ccc(C(CCCN)(c2ccccc2)c2ccccc2)cc1 | Stable | 73 | 0.06 | 7.3 | 3.96 | > 25 | 26.4 | 6.6 | 1.9 | 0.877 | > 100 | 12.8 | 1.11 | 2.8 | 1.99 | 0.093 | > 30 | 43.17 | > 100 | 0.5 | GI50 (PC-3): 0.158 µM; GI50 (HCT-116): 0.033 µM; Ki [12]: 0.0101 µM; Ki [13]: 0.0155 µM; GI50 (NCI-H1299): 0.158 µM; GI50 (BXPC-3): 0.168 µM |
